Data: ChEMBL document CHEMBL4257484, “Membrane-active antimicrobial poly(amino-modified alkyl) β-cyclodextrins synthesized via click reactions” (Medchemcomm, 2018)
In brackets after ≈: the same amount, converted by molar mass.

Tests used:
[1] = Lipophilicity, log P of the compound; assay type: physicochemical; conditions: octanol/water
Staphylococcus aureus [2] = assay: Antibacterial activity against methicillin-sensitive Staphylococcus aureus FDA 209P after 20 hrs by liquid microdilution method; assay type: functional
How it was run: (§1)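 Two-fold serial dilutions of compound in Mueller–Hinton broth, inoculated with 1 × 10^4 cells and cultured at 37 °C for 20 h in microtiter wells.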

Bacillus subtilis = assay: Antibacterial activity against drug-sensitive Bacillus subtilis 168 after 20 hrs by liquid microdilution method; assay type: functional; conditions: subsp. subtilis str. 168, 20 h; how it was run: as §1
Escherichia coli = assay: Antibacterial activity against drug-sensitive Escherichia coli K-12 W3110 after 20 hrs by liquid microdilution method; assay type: functional; conditions: K-12 substr. W3110, 20 h; how it was run: as §1
Salmonella typhimurium = assay: Antibacterial activity against drug-sensitive Salmonella typhimurium LT2 after 20 hrs by liquid microdilution method; assay type: functional, Salmonella enterica subsp. enterica serovar Typhimurium; conditions: Salmonella enterica, LT2, 20 h; how it was run: as §1
Pseudomonas aeruginosa = assay: Antibacterial activity against drug-sensitive Pseudomonas aeruginosa PAO1 after 20 hrs by liquid microdilution method; assay type: functional; conditions: PAO1, 20 h; how it was run: as §1
[3] = Hemolytic activity in rabbit RBC at 50 uM after 20 mins relative to control; assay type: ADME, cell-based, Oryctolagus cuniculus, Erythrocyte; conditions: rabbit red blood cells (erythrocytes), read-out: Activity
How it was run: (§2)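 Rabbit erythrocytes suspended in 150 mM NaCl/10 mM Hepes-NaOH, pH 7.4, at 0.5% hematocrit (final) and incubated with compound at 37 °C. The table footnote gives 20 min; the methods section gives 30 min. Hemolysis was read as absorbance at 540 nm, with 50 µM lysolecithin defining 100% hemolysis.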

[4] = Hemolytic activity in rabbit RBC at 20 uM after 20 mins relative to control; assay type: ADME, cell-based, Oryctolagus cuniculus, Erythrocyte; conditions: rabbit red blood cells (erythrocytes), read-out: Activity; how it was run: as §2
[5] = Hemolytic activity in rabbit RBC at 10 uM after 20 mins relative to control; assay type: ADME, cell-based, Oryctolagus cuniculus, Erythrocyte; conditions: rabbit red blood cells (erythrocytes), read-out: Activity; how it was run: as §2
[6] = Hemolytic activity in rabbit RBC at 5 uM after 20 mins relative to control; assay type: ADME, cell-based, Oryctolagus cuniculus, Erythrocyte; conditions: rabbit red blood cells (erythrocytes), read-out: Activity; how it was run: as §2
[7] = Hemolytic activity in rabbit RBC at 2 uM after 20 mins relative to control; assay type: ADME, cell-based, Oryctolagus cuniculus, Erythrocyte; conditions: rabbit red blood cells (erythrocytes), read-out: Activity; how it was run: as §2
[8] = Hemolytic activity in rabbit RBC at 1 uM after 20 mins relative to control; assay type: ADME, cell-based, Oryctolagus cuniculus, Erythrocyte; conditions: rabbit red blood cells (erythrocytes), read-out: Activity; how it was run: as §2
Staphylococcus aureus [9] = assay: Antibacterial activity against methicillin-resistant Staphylococcus aureus MS29202 after 18 to 20 hrs by agar dilution method; assay type: functional
How it was run: (§3)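 Agar dilution per CLSI. Overnight broth cultures were diluted 100-fold, and one loopful (about 10^5 to 10^4 CFU) was spotted onto agar plates containing the CD. Growth was scored after 18–20 h at 37 °C. MIC values are in µM.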

Streptococcus agalactiae = assay: Antibacterial activity against drug-resistant Streptococcus agalactiae B1 after 18 to 20 hrs by agar dilution method; assay type: functional; how it was run: as §3
Enterococcus faecium = assay: Antibacterial activity against drug-resistant Enterococcus faecium MS29120 after 18 to 20 hrs by agar dilution method; assay type: functional; how it was run: as §3
Enterococcus faecalis [10] = assay: Antibacterial activity against drug-resistant Enterococcus faecalis MS29030 after 18 to 20 hrs by agar dilution method; assay type: functional; how it was run: as §3
Enterococcus faecalis [11] = assay: Antibacterial activity against vancomycin-resistant Enterococcus faecalis MS29016 after 18 to 20 hrs by agar dilution method; assay type: functional; how it was run: as §3

Structure (SMILES) | logP [1] | MIC (Staphylococcus aureus [2]) [µM] | MIC (Bacillus subtilis) [µM] | MIC (Escherichia coli) [µM] | MIC (Salmonella typhimurium) [µM] | MIC (Pseudomonas aeruginosa) [µM] | hemolysis at 20 min, 50 µM [3] [%] | hemolysis at 20 min, 20 µM [4] [%] | hemolysis at 20 min, 10 µM [5] [%] | hemolysis at 20 min, 5 µM [6] [%] | hemolysis at 20 min, 2 µM [7] [%] | hemolysis at 20 min, 1 µM [8] [%] | MIC (Staphylococcus aureus [9]) [µM] | MIC (Streptococcus agalactiae) [µM] | MIC (Enterococcus faecium) [µM] | MIC (Enterococcus faecalis [10]) [µM] | MIC (Enterococcus faecalis [11]) [µM]
O[C@@H]1[C@@H](O)[C@H]2O[C@H]3[C@H](O)[C@@H](O)[C@@H](O[C@H]4[C@H](O)[C@@H](O)[C@@H](O[C@H]5[C@H](O)[C@@H](O)[C@@H](O[C@H]6[C@H](O)[C@@H](O)[C@@H](O[C@H]7[C@H](O)[C@@H](O)[C@@H](O[C@H]8[C@H](O)[C@@H](O)[C@@H](O[C@@H]1[C@@H](Cn1cc(CNCCc9ccccc9)nn1)O2)O[C@@H]8Cn1cc(CNCCc2ccccc2)nn1)O[C@@H]7Cn1cc(CNCCc2ccccc2)nn1)O[C@@H]6Cn1cc(CNCCc2ccccc2)nn1)O[C@@H]5Cn1cc(CNCCc2ccccc2)nn1)O[C@@H]4Cn1cc(CNCCc2ccccc2)nn1)O[C@@H]3Cn1cc(CNCCc2ccccc2)nn1 | -0.13 | 3 to 5 (≈ 7.27 to 12.1 µg/mL) | 3 (≈ 7.27 µg/mL) | 10 (≈ 24.2 µg/mL) | 10 (≈ 24.2 µg/mL) | 10 (≈ 24.2 µg/mL) | 40 | 23 | 12 | 7 | 3 | 3 | 20 (≈ 48.5 µg/mL) | 10 (≈ 24.2 µg/mL) | 20 (≈ 48.5 µg/mL) | 40 (≈ 97 µg/mL) | 40 (≈ 97 µg/mL)
CCC(CC)CNCc1cn(C[C@H]2O[C@@H]3O[C@H]4[C@H](O)[C@@H](O)[C@@H](O[C@H]5[C@H](O)[C@@H](O)[C@@H](O[C@H]6[C@H](O)[C@@H](O)[C@@H](O[C@H]7[C@H](O)[C@@H](O)[C@@H](O[C@H]8[C@H](O)[C@@H](O)[C@@H](O[C@H]9[C@H](O)[C@@H](O)[C@@H](O[C@H]2[C@H](O)[C@H]3O)O[C@@H]9Cn2cc(CNCC(CC)CC)nn2)O[C@@H]8Cn2cc(CNCC(CC)CC)nn2)O[C@@H]7Cn2cc(CNCC(CC)CC)nn2)O[C@@H]6Cn2cc(CNCC(CC)CC)nn2)O[C@@H]5Cn2cc(CNCC(CC)CC)nn2)O[C@@H]4Cn2cc(CNCC(CC)CC)nn2)nn1 | -0.08 | 3 to 5 (≈ 6.85 to 11.4 µg/mL) | 3 (≈ 6.85 µg/mL) | 10 (≈ 22.8 µg/mL) | 42 (≈ 96 µg/mL) | 42 (≈ 96 µg/mL) | 12 | 8 | 8 | 3 | 1 | 5 | 21 (≈ 48 µg/mL) | 3 (≈ 6.85 µg/mL) | 10 (≈ 22.8 µg/mL) | > 42 | 21 (≈ 48 µg/mL)
CCCC(C)CCNCc1cn(C[C@H]2O[C@@H]3O[C@H]4[C@H](O)[C@@H](O)[C@@H](O[C@H]5[C@H](O)[C@@H](O)[C@@H](O[C@H]6[C@H](O)[C@@H](O)[C@@H](O[C@H]7[C@H](O)[C@@H](O)[C@@H](O[C@H]8[C@H](O)[C@@H](O)[C@@H](O[C@H]9[C@H](O)[C@@H](O)[C@@H](O[C@H]2[C@H](O)[C@H]3O)O[C@@H]9Cn2cc(CNCCC(C)CCC)nn2)O[C@@H]8Cn2cc(CNCCC(C)CCC)nn2)O[C@@H]7Cn2cc(CNCCC(C)CCC)nn2)O[C@@H]6Cn2cc(CNCCC(C)CCC)nn2)O[C@@H]5Cn2cc(CNCCC(C)CCC)nn2)O[C@@H]4Cn2cc(CNCCC(C)CCC)nn2)nn1 (stereo partly specified) | 0.27 | 3 to 20 (≈ 7.15 to 47.7 µg/mL) | 10 (≈ 23.8 µg/mL) | 5 (≈ 11.9 µg/mL) | 10 (≈ 23.8 µg/mL) | 10 (≈ 23.8 µg/mL) | 119 | 108 | 99 | 73 | 30 | 10 | 40 (≈ 95.3 µg/mL) | 20 (≈ 47.7 µg/mL) | 20 (≈ 47.7 µg/mL) | > 40 | 40 (≈ 95.3 µg/mL)
